In ChEMBL document CHEMBL1649409, “One-pot microwave assisted synthesis under green chemistry conditions, antioxidant screening, and cytotoxicity assessments of benzimidazole Schiff bases and pyrimido[1,2-a]benzimidazol-3(4H)-ones” (Eur J Med Chem, 2011):
Active and inactive are the calls of the source. The rule behind the calls is not given here.

What was measured:
Glycine max [1] = test: Inhibition of soybean LOX at 0.1 mM
In short: (§1)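 Soybean lipoxygenase solution (1/9×10^-4 w/v in saline) incubated at RT with sodium linoleate and compound in DMSO. Conversion to 13-hydroperoxylinoleic acid recorded at 234 nm against a standard inhibitor. At least triplicate, averaged.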

Glycine max [2] = test: Inhibition of soybean LOX at 0.01 mM; in short: as §1
[3] = Antioxidant activity assessed as protection against […]-induced linoleic acid lipid peroxidation 0.1 mM; assay type: functional
In short: (§2)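 Linoleic acid sodium salt (16 mM solution) in 0.05 M phosphate buffer, pH 7.4, prethermostated at 37 °C. Oxidation started at 37 °C under air with 40 mM AAPH solution, with compound aliquots in DMSO present. Blanks carry the same DMSO level. Conjugated diene hydroperoxide formation followed by absorbance increase at 234 nm. At least triplicate, averaged.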

[4] = Antioxidant activity assessed as protection against […]-induced linoleic acid lipid peroxidation 0.01 mM; assay type: functional; in short: as §2
[5] = system: Radical scavenging activity; test: Antioxidant activity assessed as DPPH radical scavenging activity at 0.05 mM after 20 mins; assay type: functional
In short: (§3)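 DPPH (0.05 mM in absolute ethanol) mixed with an equal volume of compound in DMSO (final 0.05 mM). Shaken vigorously, left 20 or 60 min, absorbance read at 517 nm. Percent activity calculated; three replicates averaged.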

[6] = system: Radical scavenging activity; test: Antioxidant activity assessed as DPPH radical scavenging activity at 0.05 mM after 60 mins; assay type: functional; in short: as §3
[7] = Cytotoxicity against human lung fibroblast assessed as cell viability at 0.03 to 0.037 mM after 24 hrs by MTT assay; assay type: cell-based; conditions: human lung fibroblasts, in the assay text read “0.003 to 0.037 mM” for “0.03 to 0.037 mM”, read-out: Activity
In short: (§4)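 Human lung fibroblasts, passage 19, grown in DMEM with 10% FBS, penicillin and streptomycin at 37 °C, 5% CO2. Seeded at 3×10^4 cells/mL and allowed to adhere 24 h. Exposed 24 h to compounds in DMSO (≤1% final), 1–50 µg/mL. After washing, MTT (5 mg/mL in PBS) added for 4–6 h at 37 °C. Formazan dissolved in isopropanol, read at 570 nm. At least three measurements.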

[8] = Cytotoxicity against human lung fibroblast assessed as cell viability at 0.16 mM after 24 hrs by MTT assay; assay type: cell-based; conditions: human lung fibroblasts, read-out: Activity; in short: as §4
[9] = Cytotoxicity against human lung fibroblast assessed as cell viability at 0.17 mM after 24 hrs by MTT assay; assay type: cell-based; conditions: human lung fibroblasts, read-out: Activity; in short: as §4
[10] = Cytotoxicity against human lung fibroblast assessed as cell viability at 50 ug/ml after 24 hrs by MTT assay; assay type: cell-based; conditions: human lung fibroblasts, read-out: Activity; in short: as §4
[11] = Cytotoxicity against human lung fibroblast assessed as cell viability at 0.04 mM after 24 hrs by MTT assay; assay type: cell-based; conditions: 40 µM; in short: as §4
[12] = Cytotoxicity against human lung fibroblast assessed as cell viability at 0.02 mM after 24 hrs by MTT assay; assay type: cell-based; conditions: 20 µM; in short: as §4

| Structure (SMILES) | inhibition (Glycine max [1]) | inhibition (Glycine max [2]) | inhibition [3] [%] | inhibition [4] [%] | inhibition [5] | inhibition [6] | viability at 24 h, up to 37 µM [7] [%] | viability at 24 h, 160 µM [8] [%] | viability at 24 h, 170 µM [9] [%] | viability at 24 h, 50 ug/ml [10] [%] | Activity [11] | Activity [12] |
| --- | --- | --- | --- | --- | --- | --- | --- | --- | --- | --- | --- | --- |
| Cc1cc(C(C)(C)C)c(O)c(C(C)(C)C)c1 |  |  |  |  | 31% | 60% |  |  |  |  |  |  |
| Cc1ccc(C2=Nc3nc4ccccc4n3C(C)(c3ccc(C)cc3)C2=O)cc1 (stereo not drawn) | 40% | inactive | 80 | 8 | inactive | inactive |  |  |  |  |  |  |
| Cc1c(C)c2c(c(C)c1O)CCC(C)(C(=O)O)O2 (stereo not drawn) |  |  | 63 |  |  |  |  |  |  |  |  |  |
| CC1(c2ccc(Br)cc2)C(=O)C(c2ccc(Br)cc2)=Nc2nc3ccccc3n21 (stereo not drawn) | 61% | 51% | 78 | 9 | 3% | 2% |  |  |  |  |  |  |
| COc1cccc(C2=Nc3nc4ccccc4n3C(C)(c3cccc(OC)c3)C2=O)c1 (stereo not drawn) | inactive | inactive | 100 | 3 | 3% | 2% |  |  |  | 63 | Non-toxic |  |
| CC(Cc1ccc(O)c(O)c1)C(C)Cc1ccc(O)c(O)c1 (stereo not drawn) | 84% | 40% |  |  | 81% | 83% |  |  |  |  |  |  |
| CC1(c2ccccc2)C(=O)C(c2ccccc2)=Nc2nc3ccccc3n21 (stereo not drawn) | 100% | 49% | 100 | 11 | 2% | 1% |  |  |  |  |  |  |
| CC1(c2ccc(Cl)cc2)C(=O)C(c2ccc(Cl)cc2)=Nc2nc3ccccc3n21 (stereo not drawn) | inactive | inactive | 97 | 33 | 2% | 2% |  |  |  | 37 |  | Non-toxic |
| Cc1cccc(C2=Nc3nc4ccccc4n3C(C)(c3cccc(C)c3)C2=O)c1 (stereo not drawn) | 19% | inactive | 84 | 35 | 4% | 5% |  |  |  |  |  |  |
| CC1(c2cccc(Br)c2)C(=O)C(c2cccc(Br)c2)=Nc2nc3ccccc3n21 (stereo not drawn) | 12% | inactive |  | 51 | inactive | 3% |  |  |  |  |  |  |

Now from value to compound, other results behind:

| inhibition (Glycine max [1]) | inhibition (Glycine max [2]) | Structure (SMILES) | inhibition [3] [%] | inhibition [4] [%] | inhibition [5] | inhibition [6] | viability at 24 h, up to 37 µM [7] [%] | viability at 24 h, 160 µM [8] [%] | viability at 24 h, 170 µM [9] [%] | viability at 24 h, 50 ug/ml [10] [%] | Activity [11] | Activity [12] |
| --- | --- | --- | --- | --- | --- | --- | --- | --- | --- | --- | --- | --- |
| inactive | inactive | C/C(=N\c1nc2ccccc2[nH]1)c1ccc(C)cc1 | 84 | 47 | inactive | 8% |  |  |  |  |  |  |
| 65% | 22% | COc1ccc(/C(C)=N/c2nc3ccccc3[nH]2)cc1 | 68 | 12 | 4% | 3% | 56 |  |  |  |  |  |
| inactive | inactive | C/C(=N\c1nc2ccccc2[nH]1)c1ccccc1 | 67 | 18 | 0.3% | 5% |  |  |  |  |  |  |
| inactive | inactive | C/C(=N\c1nc2ccccc2[nH]1)c1cccc(Br)c1 | 97 | 65 | inactive | 6% |  |  |  |  |  |  |
| 18% | inactive | C/C(=N\c1nc2ccccc2[nH]1)c1ccc(Br)cc1 | 50 | 22 | inactive | 4% |  | 73.6 |  |  |  |  |
| 98% | 18% | C/C(=N\c1nc2ccccc2[nH]1)c1ccc2ccccc2c1 | 97 | 26 | 5% | 7% |  |  | 62.5 |  |  |  |
| 42% | inactive | COc1cccc(/C(C)=N/c2nc3ccccc3[nH]2)c1 | 100 | 69 | inactive | inactive |  |  |  |  |  |  |
| 8% | inactive | C/C(=N\c1nc2ccccc2[nH]1)c1cccc(C)c1 | 77 | 63 | inactive | inactive |  |  |  |  |  |  |
| 85% | 62% | C/C(=N\c1nc2ccccc2[nH]1)c1ccc(Cl)cc1 | 26 |  | 3% | 4% |  |  |  |  |  |  |
